Source: ChEMBL document CHEMBL1123678, “Octahydropyrazino[2',3':3,4]pyrido[1,2-a]indoles. A new class of potent antihypertensive agents” (1987)

What was measured:
[1] = tested on: Rattus norvegicus; experiment: Vasopressor responses to epinephrine as a measure of the alpha-1-adrenoceptor blocking activity at 10 mg/kg administered orally was reported to be reveresed; type: functional, organism-based; set-up: dose 10 mg/kg
[2] = tested on: Rattus norvegicus; experiment: Antihypertensive activity was determined in cannulated spontaneously hypertensive rats(SHR) and maximum decrease of mean arterial blood pressure (MABP) at 10 mg/kg oral dose; type: functional, Artery
Outline: (§1)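 Cannulated SHR given compound by gastric gavage in 0.5% methylcellulose (5 mL/kg), doses 0.1–50 mg/kg, 4–8 animals per dose, after 1-h equilibration. MABP recorded for 4 h; maximal % decrease reported with time to peak effect. Significance by two-way analysis of variance.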

[3] = tested on: Rattus norvegicus; experiment: Vasopressor responses to epinephrine as a measure of the alpha-1-adrenoceptor blocking activity at 5 mg/kg administered orally was reported to be reveresed; type: functional, organism-based; set-up: dose 5 mg/kg
[4] = tested on: Rattus norvegicus; experiment: Antihypertensive activity was determined in cannulated spontaneously hypertensive rats(SHR) and marked bradycardia was reported at a dose of 10 mg/kg; type: functional, organism-based; set-up: dose 10 mg/kg
[5] = tested on: Rattus norvegicus; experiment: Antihypertensive activity was determined in cannulated spontaneously hypertensive rats(SHR) and maximum decrease of mean arterial blood pressure (MABP) at 5 mg/kg oral dose; type: functional, Artery; outline: as §1
[6] = tested on: Rattus norvegicus; experiment: Antihypertensive activity was determined in cannulated spontaneously hypertensive rats(SHR) and marked bradycardia was reported at a dose of 5 mg/kg; type: functional, organism-based; set-up: dose 5 mg/kg
[7] = tested on: Rattus norvegicus; experiment: Vasopressor responses to epinephrine as a measure of the alpha-1-adrenoceptor blocking activity at 1 mg/kg administered orally was reported to be reveresed; type: functional, organism-based; set-up: dose 1 mg/kg
[8] = tested on: Rattus norvegicus; experiment: Antihypertensive activity was determined in cannulated spontaneously hypertensive rats(SHR) and maximum decrease of mean arterial blood pressure (MABP) at 1 mg/kg oral dose; type: functional, Artery; outline: as §1
[9] = tested on: Rattus norvegicus; experiment: Antihypertensive activity was determined in cannulated spontaneously hypertensive rats(SHR) and maximum decrease of mean arterial blood pressure (MABP) at 50 mg/kg oral dose; type: functional, Artery; outline: as §1
[10] = tested on: Rattus norvegicus; experiment: Antagonism of vasopressor responses to epinephrine as a measure of the alpha-1-adrenoceptor blocking activity at 50 mg/kg administered orally was reported to be reversed; type: functional, organism-based; set-up: dose 50 mg/kg

What does the source list for CCN1CCN(CC)[C@H]2c3c(C)c4ccccc4n3CC[C@@H]21.Cl.Cl?
Activity [1]: Vasopressor response reveresed; Decrease in MABP [2]: 32%; Activity [3]: Vasopressor response reveresed; HR [4]: Heart rate response was reported to be reduce by 10-25% after 4 hr at a dose of 25 mg/kg; Decrease in MABP [5]: 28%; HR [6]: Heart rate response was reported to be reduce by 10-25% after 4 hr at a dose of 25 mg/kg; Activity [7]: Vasopressor response reveresed; Decrease in MABP [8]: 14%

What does the source list for CCN1CCN(CCOc2ccccc2)C2CCn3c(c(C)c4ccccc43)C21.Cl.Cl (stereo not given)?
Decrease in MABP [9]: 22%; Activity [10]: Antagonism reversed
